In ChEMBL document CHEMBL3763021 (Eur J Med Chem, 2016):
Blank lines part the entries; values can stand above or below the compound they belong to.

What was measured:
[1] = Inhibition of Sonic-induced hedgehog signalling in mouse NIH3T3 cells after 48 hrs by Gli-luciferase reporter assay; assay type: cell-based; details: NIH3T3, 48 h
Method in brief: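 NIH3T3 cells stably carrying a Gli-luciferase reporter were kept in DMEM with 10% FBS and 1 µg/mL puromycin, then seeded at 2×10^4 cells/well overnight at 37 °C. Compounds at 0.05–300 nM (8 concentrations) were added in medium with 0.5% FBS and 0.7 µg/mL Sonic Hh agonist, n=4 wells, for 48 h. Readout was the Firefly/Renilla luciferase ratio in lysates.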

[2] = Mean resident time (0 to t) in Sprague-Dawley rat at 5 mg/kg, po by LC/MS/MS analysis; assay type: ADME, organism-based; details: in vivo
Method in brief: (§1)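 Male SD rats, 180–240 g, 3 per compound; single dose of 1 mg/kg iv or 5 mg/kg po, dosing volume 5 mL/kg. Blood was sampled from 2 min to 24 h and centrifuged at 4 °C. Plasma underwent protein precipitation, then LC/MS/MS in SRM mode with an internal standard. Parameters were derived by noncompartmental analysis.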

[3] = Clearance in Sprague-Dawley rat at 5 mg/kg, po by LC/MS/MS analysis; assay type: ADME, organism-based; details: in vivo; method in brief: as §1
[4] = Cmax in Sprague-Dawley rat at 5 mg/kg, po by LC/MS/MS analysis; assay type: ADME, organism-based; set-up: dose 5 mg/kg, route oral; details: in vivo; method in brief: as §1
[5] = Half life in Sprague-Dawley rat at 5 mg/kg, po by LC/MS/MS analysis; assay type: ADME, organism-based; details: in vivo; method in brief: as §1
[6] = AUC (0 to t) in Sprague-Dawley rat at 5 mg/kg, po by LC/MS/MS analysis; assay type: ADME, organism-based; details: in vivo; method in brief: as §1
Rattus norvegicus = test: Apparent volume of distribution in Sprague-Dawley rat at 5 mg/kg, po by LC/MS/MS analysis; details: in vivo
[7] = Mean resident time (0 to t) in Sprague-Dawley rat at 1 mg/kg, iv by LC/MS/MS analysis; assay type: ADME, organism-based; details: in vivo; method in brief: as §1
[8] = Clearance in Sprague-Dawley rat at 1 mg/kg, iv by LC/MS/MS analysis; assay type: ADME, organism-based; details: in vivo; method in brief: as §1
[9] = AUC (0 to t) in Sprague-Dawley rat at 1 mg/kg, iv by LC/MS/MS analysis; assay type: ADME, organism-based; details: in vivo
Method in brief: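 Male SD rats, 3 per compound, 180–240 g, single iv dose at 1 mg/kg, dosing volume 5 mL/kg. Blood sampled at 2, 5, 15, 30 min and 1, 2, 4, 6, 8, 10, 24 h, then centrifuged at 4 °C. Plasma protein-precipitated and analysed by LC/MS/MS in SRM mode with internal standard. AUC(0-t) obtained by noncompartmental analysis.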

[10] = Cmax in Sprague-Dawley rat at 1 mg/kg, iv by LC/MS/MS analysis; assay type: ADME, organism-based; set-up: dose 1 mg/kg, route intravenous; details: in vivo; method in brief: as §1
[11] = Half life in Sprague-Dawley rat at 1 mg/kg, iv by LC/MS/MS analysis; assay type: ADME, organism-based; details: in vivo; method in brief: as §1
[12] = Apparent volume of distribution in Sprague-Dawley rat at 1 mg/kg, iv by LC/MS/MS analysis; details: in vivo

IC50 [1]: 3.19 nM
Structure (SMILES): Cc1ccc(CN(C)C)cc1NC(=O)c1ccc(Nc2ncc(F)c(-c3ccc(OC(F)(F)F)cc3)n2)cc1

IC50 [1]: 2.56 nM
Structure (SMILES): CCN(CC)Cc1ccc(C)c(NC(=O)c2ccc(Nc3ncc(F)c(-c4ccc(OC(F)(F)F)cc4)n3)cc2)c1

IC50 [1]: 2.31 nM
Structure (SMILES): CCN(CC)Cc1ccc(C)c(NC(=O)c2ccc(Nc3nccc(-c4ccc(OC(F)(F)F)cc4)n3)cc2)c1

IC50 [1]: 2.84 nM
Structure (SMILES): Cc1ccc(CN2CCN(C)CC2)cc1NC(=O)c1ccc(Nc2ncc(F)c(-c3ccc(OC(F)(F)F)cc3)n2)cc1

MRT last [7]: 4.23 h
clearance [8]: 8.37 mL/min/kg
MRT last [2]: 7.74 h
CL/F [3]: 80.8 mL/min/kg
AUC(0-t) [9]: 1890 ng·h/mL
Cmax [10]: 3140 ng/mL
Cmax [4]: 86.6 ng/mL
half-life [5]: 7.24 h
AUC(0-t) [6]: 923 ng·h/mL
half-life [11]: 8.85 h
IC50 [1]: 1.14 nM
Vd [12]: 6.28 L/kg
Vd(app) (Rattus norvegicus): 50.45546 L/kg
Structure (SMILES): Cc1ccc(CN2CCOCC2)cc1NC(=O)c1ccc(Nc2ncc(F)c(-c3ccc(OC(F)(F)F)cc3)n2)cn1

The remaining lines, values behind:

Structure (SMILES): Cc1ccc(CN2CCOCC2)cc1NC(=O)c1ccc(Nc2nccc(-c3ccc(OC(F)(F)F)cc3)n2)cn1
MRT last [2]: 4.83 h
CL/F [3]: 123 mL/min/kg
Cmax [4]: 137 ng/mL
half-life [5]: 5.56 h
AUC(0-t) [6]: 660 ng·h/mL
IC50 [1]: 0.69 nM
Vd(app) (Rattus norvegicus): 59.60185 L/kg

Structure (SMILES): Cc1ccc(CN2CCOCC2)cc1NC(=O)c1ccc(Nc2ncc(F)c(-c3ccc(OC(F)(F)F)cc3)n2)nc1
MRT last [7]: 1.98 h
clearance [8]: 26.4 mL/min/kg
AUC(0-t) [9]: 625 ng·h/mL
Cmax [10]: 770 ng/mL
half-life [11]: 2.02 h
IC50 [1]: 0.78 nM
Vd [12]: 4.62 L/kg

Structure (SMILES): Cc1ccc(CN2CCOCC2)cc1NC(=O)c1ccc(Nc2ncc(C3CC3)c(-c3ccc(OC(F)(F)F)cc3)n2)cc1
IC50 [1]: 11.9 nM

Structure (SMILES): Cc1ccc(CN2CCCCC2)cc1NC(=O)c1ccc(Nc2nccc(-c3ccc(OC(F)(F)F)cc3)n2)cc1
IC50 [1]: 2.68 nM
